Legend:
Format in all cases: functional
MOLT-4 [1] = experiment: Growth inhibition of human MOLT-4 cells at 10 uM incubated for 48 hrs by sulforhodamine B assay relative to control; conditions: read-out: GI
Method in brief: (§1)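 NCI one-dose screen. Cells grown in RPMI 1640 with 5% FBS and 2 mM L-glutamine, plated and incubated 24 h at 37 °C, 5% CO2. DMSO-dissolved drug added, then 48 h further incubation. Adherent cells fixed with cold TCA, suspension cells fixed after settling. Stained with 0.4% SRB, absorbance read at 515 nm. Reported as percent growth relative to no-drug control and time-zero cell number.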

HOP-92 = experiment: Growth inhibition of human HOP-92 cells at 10 uM incubated for 48 hrs by sulforhodamine B assay relative to control; conditions: read-out: GI
Method in brief: (§2)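 NCI-60 single-dose screen. Cells were grown in RPMI 1640 with 5% FBS and 2 mM L-glutamine and plated 24 h before drug addition. Compound was added at one concentration in DMSO-derived medium and incubated for 48 h at 37 °C in 5% CO2. Read-out was SRB protein stain at 515 nm. Result is percent growth versus the no-drug control and the time-zero cell count; values below 0 indicate lethality.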

NCI-H23 = experiment: Growth inhibition of human NCI-H23 cells at 10 uM incubated for 48 hrs by sulforhodamine B assay relative to control; conditions: read-out: GI; method in brief: as §1
NCI-H322M = experiment: Growth inhibition of human NCI-H322M cells at 10 uM incubated for 48 hrs by sulforhodamine B assay relative to control; conditions: read-out: GI; method in brief: as §1
SW-620 [2] = experiment: Growth inhibition of human SW-620 cells at 10 uM incubated for 48 hrs by sulforhodamine B assay relative to control; conditions: read-out: GI
Method in brief: (§3)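 NCI one-dose screen across a 59-line panel. Cells were grown in RPMI 1640 with 5% FBS and 2 mM L-glutamine, plated and pre-incubated 24 h, then exposed to drug for 48 h at 37 °C, 5% CO2. Adherent cells were fixed with cold TCA (10% final), stained with 0.4% SRB in 1% acetic acid and read at 515 nm. Result is percent growth relative to no-drug control and time-zero cell count.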

U-251 = experiment: Growth inhibition of human U-251 cells at 10 uM incubated for 48 hrs by sulforhodamine B assay relative to control; conditions: read-out: GI; method in brief: as §3
Malme-3M [3] = experiment: Growth inhibition of human Malme-3M cells at 10 uM incubated for 48 hrs by sulforhodamine B assay relative to control; conditions: read-out: GI; method in brief: as §1
UACC-257 = experiment: Growth inhibition of human UACC-257 cells at 10 uM incubated for 48 hrs by sulforhodamine B assay relative to control; conditions: read-out: GI; method in brief: as §3
OVCAR-4 = experiment: Growth inhibition of human OVCAR-4 cells at 10 uM incubated for 48 hrs by sulforhodamine B assay relative to control; conditions: read-out: GI; method in brief: as §1
SK-OV-3 = experiment: Growth inhibition of human SK-OV-3 cells at 10 uM incubated for 48 hrs by sulforhodamine B assay relative to control; conditions: read-out: GI; method in brief: as §1
A498 [4] = experiment: Growth inhibition of human A498 cells at 10 uM incubated for 48 hrs by sulforhodamine B assay relative to control; conditions: read-out: GI; method in brief: as §3
TK-10 = experiment: Growth inhibition of human TK-10 cells at 10 uM incubated for 48 hrs by sulforhodamine B assay relative to control; conditions: read-out: GI; method in brief: as §3
BT-549 [5] = experiment: Growth inhibition of human BT-549 cells at 10 uM incubated for 48 hrs by sulforhodamine B assay relative to control; conditions: read-out: GI; method in brief: as §2
CCRF-CEM = experiment: Growth inhibition of human CCRF-CEM cells incubated for 48 hrs by sulforhodamine B assay
Method in brief: (§4)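 NCI five-dose screen covering 0.01–100 µM, prepared as 10-fold or ½-log dilutions from DMSO stock. Cells in RPMI 1640 with 5% FBS were exposed for 48 h at 37 °C after 24 h preincubation. Adherent cells were fixed with TCA (final 10%) and suspension cells were settled before fixing. Stain was SRB, read at 515 nm. GI50 = 50% reduction in net protein increase versus control, with Tz taken at drug addition.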

MOLT-4 [6] = experiment: Growth inhibition of human MOLT-4 cells incubated for 48 hrs by sulforhodamine B assay
Method in brief: (§5)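 NCI five-dose screen (0.01–100 µM; five concentrations plus control). Cells grown in RPMI 1640/5% FBS/2 mM L-glutamine and preincubated 24 h, with time-zero plates TCA-fixed. Drug exposure 48 h at 37 °C, followed by SRB protein staining and reading at 515 nm. GI50 is the concentration at [(Ti-Tz)/(C-Tz)]×100 = 50.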

NCI-H226 = experiment: Growth inhibition of human NCI-H226 cells incubated for 48 hrs by sulforhodamine B assay; method in brief: as §5
NCI-H460 = experiment: Growth inhibition of human NCI-H460 cells incubated for 48 hrs by sulforhodamine B assay; method in brief: as §5
NCI-H522 = experiment: Growth inhibition of human NCI-H522 cells incubated for 48 hrs by sulforhodamine B assay; method in brief: as §5
HCT-116 = experiment: Growth inhibition of human HCT-116 cells incubated for 48 hrs by sulforhodamine B assay; method in brief: as §4
KM12 = experiment: Growth inhibition of human KM12 cells incubated for 48 hrs by sulforhodamine B assay; method in brief: as §4
SW-620 [7] = experiment: Growth inhibition of human SW-620 cells incubated for 48 hrs by sulforhodamine B assay
Method in brief: (§6)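 NCI five-dose assay, with drug stocks in DMSO diluted in medium to five concentrations (10-fold or ½-log series). Cells in RPMI 1640/5% FBS were pre-incubated 24 h, and time-zero plates were TCA-fixed at drug addition. After 48 h at 37 °C, cells were TCA-fixed, SRB-stained and read at 515 nm. GI50 is from [(Ti-Tz)/(C-Tz)]×100 = 50, TGI from Ti = Tz, and LC50 from [(Ti-Tz)/Tz]×100 = -50.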

LOX IMVI = experiment: Growth inhibition of human LOX IMVI cells incubated for 48 hrs by sulforhodamine B assay; method in brief: as §4
Malme-3M [8] = experiment: Growth inhibition of human Malme-3M cells incubated for 48 hrs by sulforhodamine B assay; method in brief: as §5
MDA-MB-435 = experiment: Growth inhibition of human MDA-MB-435 cells incubated for 48 hrs by sulforhodamine B assay; method in brief: as §4
SK-MEL-28 = experiment: Growth inhibition of human SK-MEL-28 cells incubated for 48 hrs by sulforhodamine B assay; method in brief: as §5
IGROV-1 = experiment: Growth inhibition of human IGROV-1 cells incubated for 48 hrs by sulforhodamine B assay; method in brief: as §4
A498 [9] = experiment: Growth inhibition of human A498 cells incubated for 48 hrs by sulforhodamine B assay; method in brief: as §6
ACHN = experiment: Growth inhibition of human ACHN cells incubated for 48 hrs by sulforhodamine B assay; method in brief: as §4
PC-3 = experiment: Growth inhibition of human PC-3 cells incubated for 48 hrs by sulforhodamine B assay; method in brief: as §5
MDA-MB-231 = experiment: Growth inhibition of human MDA-MB-231 cells incubated for 48 hrs by sulforhodamine B assay; method in brief: as §4
BT-549 [10] = experiment: Growth inhibition of human BT-549 cells incubated for 48 hrs by sulforhodamine B assay; method in brief: as §4
T47D = experiment: Growth inhibition of human T47D cells incubated for 48 hrs by sulforhodamine B assay; method in brief: as §6
MDA-MB-468 = experiment: Growth inhibition of human MDA-MB-468 cells incubated for 48 hrs by sulforhodamine B assay; method in brief: as §4

`COc1cc2nc(-c3ccc(C(F)(F)F)cc3)cc(OCCN3CCCC3)c2cc1OC` showed an inhibition of growth at 10 µM (MOLT-4 [1]) of 13%, an inhibition of growth at 10 µM (HOP-92) of 13% and an inhibition of growth at 10 µM (NCI-H23) of 13%. It also gave an inhibition of growth at 10 µM (NCI-H322M) of 13%, an inhibition of growth at 10 µM (SW-620 [2]) of 13% and an inhibition of growth at 10 µM (U-251) of 13%. For the same molecule, the inhibition of growth at 10 µM (Malme-3M [3]) was 13%, the inhibition of growth at 10 µM (UACC-257) was 13% and the inhibition of growth at 10 µM (OVCAR-4) was 13%. For the same molecule, the inhibition of growth at 10 µM (SK-OV-3) was 13%, the inhibition of growth at 10 µM (A498 [4]) was 13% and the inhibition of growth at 10 µM (TK-10) was 13%. It also gave an inhibition of growth at 10 µM (BT-549 [5]) of 13%.

`COc1cc2nc(-c3ccsc3)cc(OCCCN3CCC(O)CC3)c2cc1OC` was tested, and the inhibition of growth at 10 µM (MOLT-4 [1]) was 32%, the inhibition of growth at 10 µM (HOP-92) was 32% and the inhibition of growth at 10 µM (NCI-H23) was 32%. The inhibition of growth at 10 µM (NCI-H322M) was 32%, the inhibition of growth at 10 µM (SW-620 [2]) was 32% and the inhibition of growth at 10 µM (U-251) was 32%. For the same molecule, the inhibition of growth at 10 µM (Malme-3M [3]) was 32%, the inhibition of growth at 10 µM (UACC-257) was 32% and the inhibition of growth at 10 µM (OVCAR-4) was 32%. The inhibition of growth at 10 µM (SK-OV-3) was 32%, the inhibition of growth at 10 µM (A498 [4]) was 32% and the inhibition of growth at 10 µM (TK-10) was 32%. For the same molecule, the inhibition of growth at 10 µM (BT-549 [5]) was 32%.

For `COc1cc2nc(-c3cccs3)cc(OCCCN3CCC(O)CC3)c2cc1OC`, the inhibition of growth at 10 µM (MOLT-4 [1]) was 20%, the inhibition of growth at 10 µM (HOP-92) was 20% and the inhibition of growth at 10 µM (NCI-H23) was 20%. For the same molecule, the inhibition of growth at 10 µM (NCI-H322M) was 20%, the inhibition of growth at 10 µM (SW-620 [2]) was 20% and the inhibition of growth at 10 µM (U-251) was 20%. The inhibition of growth at 10 µM (Malme-3M [3]) was 20%, the inhibition of growth at 10 µM (UACC-257) was 20% and the inhibition of growth at 10 µM (OVCAR-4) was 20%. The inhibition of growth at 10 µM (SK-OV-3) was 20%, the inhibition of growth at 10 µM (A498 [4]) was 20% and the inhibition of growth at 10 µM (TK-10) was 20%. For the same molecule, the inhibition of growth at 10 µM (BT-549 [5]) was 20%.

Molecule `COc1cc2nc(-c3ccc(Cl)cc3)cc(OCCN3CCCCC3)c2cc1OC` has an inhibition of growth at 10 µM (MOLT-4 [1]) of 3%, an inhibition of growth at 10 µM (HOP-92) of 3% and an inhibition of growth at 10 µM (NCI-H23) of 3%. It also gave an inhibition of growth at 10 µM (NCI-H322M) of 3%, an inhibition of growth at 10 µM (SW-620 [2]) of 3% and an inhibition of growth at 10 µM (U-251) of 3%. It also gave an inhibition of growth at 10 µM (Malme-3M [3]) of 3%, an inhibition of growth at 10 µM (UACC-257) of 3% and an inhibition of growth at 10 µM (OVCAR-4) of 3%. It also gave an inhibition of growth at 10 µM (SK-OV-3) of 3%, an inhibition of growth at 10 µM (A498 [4]) of 3% and an inhibition of growth at 10 µM (TK-10) of 3%. For the same molecule, the inhibition of growth at 10 µM (BT-549 [5]) was 3%.

`COc1cc2nc(-c3ccc(C(F)(F)F)cc3)cc(OCCCN3CCCCC3)c2cc1OC` showed a GI50 (CCRF-CEM) of 1830 nM, a GI50 (MOLT-4 [6]) of 1700 nM and a GI50 (NCI-H226) of 370 nM. It also gave a GI50 (NCI-H460) of 595 nM, a GI50 (NCI-H522) of 2440 nM and a GI50 (HCT-116) of 429 nM. It also gave a GI50 (KM12) of 2920 nM, a GI50 (SW-620 [7]) of 2910 nM and a GI50 (LOX IMVI) of 162 nM. The TGI (LOX IMVI) was 355 nM, the GI50 (Malme-3M [8]) was 1260 nM and the GI50 (MDA-MB-435) was 1230 nM. For the same molecule, the GI50 (SK-MEL-28) was 1260 nM, the GI50 (IGROV-1) was 651 nM and the GI50 (A498 [9]) was 1850 nM. The GI50 (ACHN) was 1200 nM, the GI50 (PC-3) was 1340 nM and the GI50 (MDA-MB-231) was 536 nM. For the same molecule, the GI50 (BT-549 [10]) was 1480 nM, the GI50 (T47D) was 454 nM and the GI50 (MDA-MB-468) was 1030 nM.
